Experiment [1] in a line: Inhibition of recombinant Streptococcus pyogenes sortase A deltaN81 transpeptidation expressed in Escherichia coli BL21 (DE3) cells using IsdA64 to 323 as substrate preincubated for 20 mins followed by substrate addition and measured after 1.5 hrs by SDS-PAGE-based assay. In short, it runs like this:
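SrtA (200 µg mL-1) preincubated with inhibitor (1–50 µM) for 20 min at room temperature in Tris pH 7.5, NaCl, CaCl2 buffer. IsdA64-323 (300 µg mL-1 final) and 3 mM (Gly)3 added, incubated at 37 °C for 1.5 h, then run on 12% SDS-PAGE. IC50 from band quantification of precursor and mature product. Two independent experiments.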

The target of experiment [2] is T1, Sortase A (Staphylococcus aureus, UniProt Q9S446). In words: Irreversible inhibition of recombinant Staphylococcus aureus sortase A deltaN24 expressed in Escherichia coli BL21(DE3) cells using Abz-LPATG-Dnp as substrate preincubated for 20 mins followed by substrate addition and measured every 1 min for 15 mins by FRET-based assay. In short, it runs like this:
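SaSrtAΔN24 preincubated with compound for 10, 20, 40 or 60 min before FRET IC50 determination with Abz-LPATG-Dnp in Tris pH 7.5, NaCl, CaCl2 buffer.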

For experiment [3], the system named is Sortase A (Staphylococcus aureus), Q9S446 [UNDEFINED MUTATION]. In words: Irreversible inhibition of recombinant Staphylococcus aureus sortase A deltaN24 expressed in Escherichia coli BL21(DE3) cells assessed as thermal stabilization by measuring change in melting temperature incubated for 15 mins by Nano DSF assay. In short, it runs like this: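 40 µg SaSrtAΔN24 (wild type or C184A) in 100 µL 50 mM Tris-HCl pH 9.0, 150 mM NaCl, 5 mM CaCl2 incubated with compound for 15 min at room temperature, then centrifuged. Label-free nanoDSF read at 330/350 nm while ramping 30–90 °C at 2 °C per min. Tm taken from the first derivative of the ratio.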
For orientation: DSF heats the sample and reads unfolding from a dye or from intrinsic fluorescence.

Experiment [4] is described as follows: Irreversible inhibition of recombinant Streptococcus pyogenes sortase A deltaN81 expressed in Escherichia coli BL21(DE3) cells using Abz-LPATG-Dnp as substrate preincubated for 20 mins followed by substrate addition and measured every 1 min for 15 mins by FRET-based assay.
Experiment [5] is described as follows: Irreversible inhibition of recombinant Streptococcus pyogenes sortase A deltaN81 expressed in Escherichia coli BL21(DE3) cells using Abz-LPATG-Dnp as substrate preincubated for 60 mins followed by substrate addition and measured every 1 min for 15 mins by FRET-based assay.
Experiment [6] concerns the target T1, Sortase A. In words: Irreversible inhibition of recombinant Staphylococcus aureus sortase A deltaN24 expressed in Escherichia coli BL21(DE3) cells using Abz-LPATG-Dnp as substrate assessed as inactivation constant preincubated for 60 mins followed by substrate addition and measured every 1 min for 15 mins by fluorescence intensity based assay. In a few lines: (§1)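 Variable inhibitor concentrations incubated with SaSrtAΔN24 or SpSrtAΔN81 for different times, followed by FRET enzyme kinetics with Abz-LPATG-Dnp. kobs fitted as kinact × [I]/(KI + [I]) to give kinact and KI.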

For experiment [7], the system named is Sortase A (Staphylococcus aureus), Q9S446 [UNDEFINED MUTATION]. Briefly: Irreversible inhibition of recombinant Staphylococcus aureus sortase A deltaN24 expressed in Escherichia coli BL21(DE3) cells using Abz-LPATG-Dnp as substrate assessed as maximum inactivation rate constant preincubated for 60 mins followed by substrate addition and measured every 1 min for 15 mins by fluorescence intensity based assay. As to conditions: time 75.0 min. In short, it runs like this:
as §1

Experiment [8] shares this test system. Briefly: Irreversible inhibition of recombinant Staphylococcus aureus sortase A deltaN24 expressed in Escherichia coli BL21(DE3) cells using Abz-LPATG-Dnp as substrate assessed as […] preincubated for 60 mins followed by substrate addition and measured every 1 min for 15 mins by fluorescence intensity based assay. As to conditions: time 75.0 min. In short, it runs like this:
as §1

Experiment [9] can be described thus: Irreversible inhibition of recombinant Streptococcus pyogenes sortase A deltaN81 expressed in Escherichia coli BL21(DE3) cells using Abz-LPATG-Dnp as substrate assessed as inactivation constant preincubated for 60 mins followed by substrate addition and measured every 1 min for 15 mins by fluorescence intensity based assay. In short, it runs like this: as §1

For experiment [10], the system named is Streptococcus pyogenes. In words: Irreversible inhibition of recombinant Streptococcus pyogenes sortase A deltaN81 expressed in Escherichia coli BL21(DE3) cells using Abz-LPATG-Dnp as substrate assessed as maximum inactivation rate constant preincubated for 60 mins followed by substrate addition and measured every 1 min for 15 mins by fluorescence intensity based assay. The conditions noted are these: time 75.0 min. In short, it runs like this:
as §1

Experiment [11] has as its system Streptococcus pyogenes. Briefly: Irreversible inhibition of recombinant Streptococcus pyogenes sortase A deltaN81 expressed in Escherichia coli BL21(DE3) cells using Abz-LPATG-Dnp as substrate assessed as Kinact/Ki ratio preincubated for 60 mins followed by substrate addition and measured every 1 min for 15 mins by fluorescence intensity based assay. As to conditions: time 75.0 min. In short, it runs like this:
as §1

Experiment [12] in a line: Selectivity ratio of Ki for irreversible inhibition of recombinant Staphylococcus aureus sortase A deltaN24 expressed in Escherichia coli BL21(DE3) cells to Ki for irreversible inhibition of recombinant Streptococcus pyogenes sortase A deltaN81 expressed in Escherichia coli BL21(DE3) cells.
Experiment [13] concerns Staphylococcus aureus. In words: Anti-virulence activity against Staphylococcus aureus Newman harbouring deltasrtA mutant assessed as decrease in cell-wall anchored SpA level at 25 to 200 uM by FITC-labelled human IgG based […]. In kind it is functional, organism-based. The conditions noted are these: dose 25-200 µM. In a few lines:
(§2)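 S. aureus grown in TSB (1:1000 dilution) with inhibitor until A600 1.0. Washed cells incubated with FITC-labelled human IgG in PBS for 30 min at room temperature in the dark, rinsed, and read by fluorescence. Three technical replicates, three independent experiments. Mean ± SEM, unpaired two-tailed Student's t test (n = 3).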
Background: A western blot detects proteins with antibodies after separation by electrophoresis.

Experiment [14] relates to Staphylococcus aureus. In words: Anti-virulence activity against Staphylococcus aureus USA300 assessed as decrease in cell-wall anchored SpA level at 25 to 200 uM by FITC-labelled human IgG based […]. In kind it is functional, organism-based. The conditions noted are these: dose 25-200 µM. In a few lines: as §2
Experiment [15] deals with Staphylococcus aureus. Briefly: Antibacterial activity against Staphylococcus aureus USA300 assessed as inhibition of bacterial growth incubated for 16 to 18 hrs. It counts as functional. The conditions noted are these: time 16-18 hrs. In a few lines: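 Broth microdilution: S. aureus in TSB, E. coli in LB. Overnight cultures diluted 1:1000, grown at 37 °C to A600 0.6, then diluted 1:400 into two-fold compound dilutions. Incubated 16–18 h at 37 °C without shaking. MIC taken as the lowest concentration with no visible growth. Two independent experiments.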

In experiment [16] the test system is Staphylococcus aureus. In words: Anti-infectivity against methicillin-resistant Staphylococcus aureus USA300 infected in Galleria mellonella larvae assessed as survival at 12.5 mg/kg and measured after 120 hrs. It counts as functional, organism-based. In a few lines:
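G. mellonella larvae (2-2.5 cm, creamy), starved 24 h at room temperature. S. aureus grown in TSB to A600 1.0, washed and resuspended in PBS, premixed with compound in vehicle (5% DMSO, 20% PEG300, 75% PBS with 6.6% solutol HS-15). Injected into last proleg at about 1 × 10^6 CFU/larva (Newman) or 1 × 10^7 CFU/larva (USA300). Groups of 15 kept at 37 °C, survival recorded 120 h, Mantel–Cox test.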

The source made the active and inactive calls. Where only a bound is given, the exact number is not on record here.

Regarding `COc1ccc(/C=C/C=C2C(=O)NC(=O)NC2=O)cc1`, the IC50 (commonly the concentration that gives 50% inhibition) is 5880 nM in [1], 500 nM in experiment [2], 2300 nM in experiment [4] and 700 nM in experiment [5]. Moreover, in [3], the thermal shift (ΔTm) – broadly, the change in melting temperature against a reference sample – is 4.1 °C. Moreover, the Ki is 2450 nM in experiment [6] and 686 nM in experiment [9]. Also, the values for the Kinact in experiment [7] and in experiment [10] were 0.185 min⁻¹ and 0.044 min⁻¹, respectively. In addition, the Ratio in experiment [8] came to 0.075 µM⁻¹ min⁻¹; in [11], 0.064 µM⁻¹ min⁻¹; in experiment [12] it was 4. Also, the result in [13], in experiment [14] and in experiment [16] was Active. In addition, the MIC (as a rule, the smallest concentration in the dilution series that meets the test's criterion for growth inhibition) in [15] is greater than 512 µg/mL.
